In article PMC11315854 (Drugs in R&D, 2024):
Read-outs that look alike come from different tables or passages of the source. Blank lines part the entries; values can stand above or below the compound they belong to.

Assays:
[1] = Mouse pharmacokinetic model; assay type: in vivo, mice
In short: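 Mean plasma concentration–time data from nude mice given single oral 1, 5 or 10 mg/kg (n = 27 per dose), taken from earlier work. Sampling pre-dose and at 0.083–24 h. Linear one-compartment model with first-order oral absorption fitted simultaneously across doses to estimate ka, CL/F and V/F, with RSE%.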

[2] = Patient population pharmacokinetic model; assay type: in vivo, human
In short: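 Phase 1 3+3 dose-escalation patients. Single oral dose on day 1, 1-week washout, then QD, 3-weeks-on/1-week-off, or QW. Plasma sampled intensively in cycle 1 and pre-dose in later cycles. Assayed by LC–MS/MS (LLOQ 0.5 ng/mL). Two-compartment nonlinear mixed-effects model with first-order absorption, exponential IIV and proportional residual error, fitted in NONMEM.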

[3] = test system: pAkt (serine 473); assay type: in vivo, mice
[4] = test system: pAkt; assay type: in vivo, human; conditions: patients
In short: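 Blood drawn pre-dose and 1, 3, 8 and 24 h post-dose on day 1 from phase 1 patients (n = 37). pAkt in platelet-rich plasma measured by MSD assay and expressed as % of baseline. Concentrations predicted from individual population-PK parameters. Indirect response model (inhibition of pAkt formation) fitted, with Imax and γ1 fixed at 1, proportional error and IIV on IC50.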

[5] = test system: 786-O human renal cell adenocarcinoma (RCC) xenografts; assay: Integrated PK–PD–efficacy model, tumor volume in 786-O xenograft mice; assay type: in vivo; conditions: 786-O xenografts
In short: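 Female beige nude XID mice bearing subcutaneous 786-O tumour fragments. Grouped at 100–300 mm3 (mean 181 mm3). Dosed PO QD for 17 days in MCT (0.5% methylcellulose, 0.2% Tween 80), vehicle or 0.008–11 mg/kg, n = 6. Caliper volumes taken pre-dose and at 72–408 h. Inhibition predicted from mouse PK and PK–PD models. All groups fitted simultaneously to growth/shrinkage model with sigmoid Ks.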

[6] = test system: advanced solid tumors; assay type: in vivo, human
In short: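 Phase 1 dose-escalation patients with advanced solid tumours or NHL, oral 2–200 mg (QD, 3-weeks-on/1-week-off, or QW). Lesions imaged by CT or MRI at baseline, after cycles 1 and 2, then every two cycles. Tumour size linked to predicted %pAkt inhibition via growth/shrinkage model with sigmoid Ks. Individual PK and dosing records used, with individual or typical IC50. All doses fitted simultaneously.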

[7] = Unbound fraction in mice; assay type: in vitro ADME; conditions: mouse, plasma
[8] = Unbound fraction in humans; assay type: in vitro ADME; conditions: human, plasma
[9] = test system: pAkt; conditions: patients, doses ≥ 16 mg; cited from earlier work
[10] = test system: 786-O cell line; conditions: in vitro, cancer cell lines; cited from earlier work
[11] = test system: Gli mRNA; conditions: preclinical models of the hedgehog pathway; cited from earlier work
[12] = nude mice, single PO 1, 5 and 10 mg/kg, one-compartment model

linearity of pharmacokinetics over the range of doses tested ([1]; mice, PO 1, 5 and 10 mg/kg): linear
absorption rate constant (ka), estimate (RSE%) [1, 12]: 1.1 (36.4%) h^−1
apparent volume of distribution after oral dosing (V/F), estimate (RSE%) [1, 12]: 1.13 (17.3%) L/kg
k el ([1]; nude, mouse, plasma, oral): 8.33e-05 s⁻¹
k el ([2]; human, plasma, oral): 2.78e-05 s⁻¹
CL/F ([2]; human, plasma, po): 5.07 mL/min/kg
absorption lagged time estimate (RSE%) ([2]; patients, n = 146, oral dosing): 0.465 (0.43%) h
absorption rate constant (ka), population typical value (RSE%) ([2]; patients, n = 146, oral dosing): 3.35 (16.8%) h^−1
apparent intercompartmental clearance (CLd/F), population typical value (RSE%) ([2]; patients, n = 146, oral dosing): 5.93 (8.53%) L/h
apparent oral clearance (CL/F), population typical value (RSE%) ([2]; patients, n = 146, oral dosing, two-compartment model): 21.3 (4.28%) L/h
fraction unbound [7]: 0.294
fraction unbound [8]: 0.388
SMILES: Cc1c(CN2CCN(C(=O)[C@H](C)O)CC2)sc2c(N3CCOCC3)nc(-c3cnc(N)nc3)nc12 [apitolisib]
body-weight-normalized apparent volume of the central compartment (V1/F) ([2]; patients, assuming reference body weight of 70 kg): 3.01 L/kg
pAkt reduction in tumor ([3]; 786-O tumor-bearing mice, single oral 0.3 mg/kg): very weak
duration of sustained pAkt suppression in tumor ([3]; 786-O tumor-bearing mice, single oral 3 mg/kg): 6 h
duration of sustained pAkt suppression in tumor ([3]; 786-O tumor-bearing mice, single oral 10 mg/kg): 12 h
effect on pAkt in tumors across doses ([3]; 786-O tumor-bearing mice, single oral 0.3, 3 and 10 mg/kg): dose-dependent decrease
kin (rate of biomarker production) ([3]; 786-O xenograft mice, tumor tissue pAkt): 88,698 %/h
Imax (maximum inhibition of %pAkt) ([3]; 786-O xenograft mice, fixed in model): 1 (fix)
kout (first-order rate constant describing biomarker loss) ([3]; 786-O xenograft mice, kout = kin/%pAkt(0), baseline 100%): 886.98 h⁻¹
kin (rate of biomarker production) ([4]; platelet-rich plasma pAkt): 88,699 %/h
effect on pAkt in plasma with increasing doses ([4]; platelet-rich plasma, 2–70 mg): dose-dependent decrease
peak suppression of the platelet pAkt ([4]; platelet-rich plasma, doses ≥ 12 mg): 90%
Imax (maximum inhibition of %pAkt) ([4]; fixed in model): 1 (fix)
kout (first-order rate constant describing biomarker loss) ([4]; kout = kin/%pAkt(0), baseline 100%): 886.99 h⁻¹
Kmax (maximum value of tumor shrinkage rate constant Ks) [5]: 0.0194 h⁻¹
Kg (net tumor growth rate constant) ([5]; QD PO 17 days, 0.008–11 mg/kg): 0.0057 h⁻¹
KI50 (I where Ks is 50% of Kmax) ([5]; pAkt in tumor tissue): 67.2 %pAKT inhibition
constant pAkt inhibition necessary to achieve tumor stasis (Ks = Kg) ([5]; tumor tissue pAkt): 61%
Kmax (maximum value of tumor shrinkage rate constant Ks) ([6]; patients with advanced solid tumors): 0.0142 1/week
Kg (net tumor growth rate constant) ([6]; patients with advanced solid tumors, 2–200 mg): 0.0097 1/week
KI50 (I where Ks is 50% of Kmax) ([6]; patients, pAkt in surrogate plasma): 58.0 %pAKT inhibition
constant pAkt inhibition necessary to achieve tumor stasis (Ks = Kg) ([6]; patients, platelet-rich plasma pAkt): 65%
reduction in platelet-rich plasma PD markers, including pAkt [9]: ≥ 90%
responsiveness of 786-O cell line compared with other tumor types such as MCF-7 [10]: less responsive

SMILES: CS(=O)(=O)c1ccc(C(=O)Nc2ccc(Cl)c(-c3ccccn3)c2)c(Cl)c1 [vismodegib]
minimum Gli mRNA inhibition needed for tumor growth inhibition [11]: ~50%
